{"data": "Experimental data from different studies", "mode": "inhibitor", "CHEK2": "Serine/threonine-protein kinase Chk2 (CHEK2, Homo sapiens, UniProt O96017)", "note": "Compare with care: the assays were run in different laboratories."}
{"SMILES": "CNc1cccc2cc(C(=O)Nc3ccc(C(=O)O)cc3)c(=O)[nH]c12", "target": "CHEK2", "observed": "enzyme activity", "tested at": "10 µM", "inhibition [%]": 15}
{"SMILES": "CCOc1cc(-c2nncn2C)ccc1Nc1ncc2cc(C)nc(NCC(C)(C)C)c2n1", "target": "CHEK2", "observed": "enzyme activity", "method": "FRET", "tested at": "1 µM", "inhibition [%]": "< 15"}
{"SMILES": "Cc1ccc(Nc2nccc(N(C)c3ccc4c(C)n(C)nc4c3)n2)cc1S(N)(=O)=O", "target": "Serine/threonine-protein kinase Chk2 (CHEK2, Homo sapiens, UniProt O96017, I157T)", "observed": "enzyme activity", "tested at": "10 µM", "inhibition [%]": 30}
{"SMILES": "CCN1CCN(Cc2ccc(NC(=O)c3ccc(C)c(Oc4ccnc5[nH]ccc45)c3)cc2C(F)(F)F)CC1", "target": "CHEK2", "observed": "target engagement in cells", "method": "chemoproteomics", "cells": "A-375", "tested at": "0.5 µM", "inhibition [%]": -16.3}
{"SMILES": "COc1cc2ncnc(Nc3ccc(Oc4ccccc4)c(C)c3C)c2cc1OC", "target": "CHEK2", "observed": "enzyme activity", "tested at": "1 µM", "inhibition [%]": 36}
{"SMILES": "Cc1ncc([N+](=O)[O-])n1C(=NO)c1ccccc1C(F)(F)F", "target": "CHEK2", "observed": "enzyme activity", "tested at": "10 µM", "inhibition [%]": 17.1}
{"SMILES": "CNc1cc(Oc2cc(C(=O)Nc3cc(N4CCN(C)CC4)cc(C(F)(F)F)c3)ccc2C)ncn1", "target": "CHEK2", "observed": "target engagement in cells", "method": "chemoproteomics", "cells": "Huh-7", "tested at": "1 µM", "inhibition [%]": -100}
{"SMILES": "COc1cc2ncnc(Nc3ccc(Oc4ccccc4)cc3C)c2cc1OC", "target": "CHEK2", "observed": "enzyme activity", "tested at": "1 µM", "inhibition [%]": 83}
{"SMILES": "CN(C)C1CCN(CC#Cc2nn(C3CCCC3)c3nc(NCc4ccccc4)ncc23)C1 (centres unmarked)", "target": "CHEK2", "observed": "enzyme activity", "method": "FRET", "tested at": "10 µM", "inhibition [%]": 17}
{"SMILES": "CNC(=O)c1cc(Oc2ccc(NC(=O)Nc3ccc(Cl)c(C(F)(F)F)c3)cc2)ccn1", "target": "CHEK2", "observed": "enzyme activity", "tested at": "0.3 µM", "inhibition [%]": -5}
{"SMILES": "CSc1nc(C)c(-c2ccnc(Nc3ccc(N4CCOCC4)cc3)c2)[nH]1", "target": "CHEK2", "observed": "enzyme activity", "tested at": "10 µM", "inhibition [%]": -5.4}
{"SMILES": "CCCS(=O)(=O)Nc1ccc(F)c(C(=O)c2c[nH]c3ncc(-c4ccc(Cl)cc4)cc23)c1F", "target": "CHEK2", "observed": "enzyme activity", "tested at": "1 µM", "inhibition [%]": "< 10"}
{"SMILES": "CN(c1ncccc1CNc1nc(Nc2ccc3c(c2)CC(=O)N3)ncc1C(F)(F)F)S(C)(=O)=O", "target": "CHEK2", "observed": "enzyme activity", "tested at": "1 µM", "inhibition [%]": 33.1}
{"SMILES": "CN1CC(Oc2cnc(C#N)cc2-c2ccn3nc(NC(=O)C4CC4)cc3c2)C1", "target": "CHEK2", "observed": "enzyme activity", "tested at": "1 µM", "inhibition [%]": 0}
